Data: ChEMBL document CHEMBL3124897, “A dynamic G-quadruplex region regulates the HIV-1 long terminal repeat promoter” (J Med Chem, 2013)
Activity calls are given as the source filed them. No cut-off for these calls is given here.

How the values were obtained:
[1] = system: Human immunodeficiency virus; assay: Binding affinity to HIV 1 HXB2 G-quadruplex LTR-4 DNA assessed as change in melting temperature at 16 uM after 24 hrs by circular dichroism spectropolarimeter analysis in the presence of K+
Method in brief: (§1)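 Oligonucleotides at 4 µM final in 10 mM lithium cacodylate, pH 7.4, with or without 100 mM KCl. Annealed at 95 °C for 5 min, slowly cooled, measured after 24 h. Ligand added after annealing at 16 µM final. CD melting from 20–95 °C, 1 min equilibration per step. Tm taken from a van't Hoff two-state fit.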

[2] = system: Human immunodeficiency virus 1; assay: Binding affinity to HIV 1 HXB2 G-quadruplex LTR-3 DNA assessed as change in melting temperature at 16 uM after 24 hrs by circular dichroism spectropolarimeter analysis in the absence of K+; method in brief: as §1
[3] = system: Human immunodeficiency virus 1; assay: Binding affinity to HIV 1 HXB2 G-quadruplex LTR-2 DNA assessed as change in melting temperature at 16 uM after 24 hrs by circular dichroism spectropolarimeter analysis in the absence of K+; method in brief: as §1
[4] = system: Human immunodeficiency virus 1; assay: Binding affinity to HIV 1 HXB2 G-quadruplex LTR-3 DNA assessed as change in melting temperature at 16 uM after 24 hrs by circular dichroism spectropolarimeter analysis in the presence of K+; method in brief: as §1
[5] = system: Human immunodeficiency virus 1; assay: Binding affinity to HIV 1 HXB2 G-quadruplex LTR-FL DNA assessed as change in melting temperature at 16 uM after 24 hrs by circular dichroism spectropolarimeter analysis in the presence of K+; method in brief: as §1
[6] = system: Human immunodeficiency virus 1; assay: Binding affinity to HIV 1 HXB2 G-quadruplex LTR-2 DNA assessed as change in melting temperature at 16 uM after 24 hrs by circular dichroism spectropolarimeter analysis in the presence of K+; method in brief: as §1
[7] = system: Human immunodeficiency virus 1; assay: Binding affinity to HIV 1 HXB2 G-quadruplex FL-LTR DNA assessed as blocking sites at G-tracts (4 to 2) after 20 mins by Taq polymerase stop assay
Method in brief: (§2)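 Primer was 5'-32P-labelled (72 nM) and annealed to full-length LTR template (36 nM) in 10 mM lithium cacodylate, pH 7.4. Template was incubated with ligand plus 100 mM KCl for 20 min at room temperature. Extension used Taq Gold polymerase (2 U) at 47°C for 30 min. Reactions were stopped by EtOH precipitation, run on a 12% denaturing gel and read by phosphorimaging as stop sites at G-tracts.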

[8] = system: Human immunodeficiency virus 1; assay: Binding affinity to HIV 1 HXB2 G-quadruplex FL-LTR DNA assessed as blocking at G-tracts (6 and 5) after 20 mins by Taq polymerase stop assay; method in brief: as §2
[9] = system: Human immunodeficiency virus 1; assay: Inhibition of wild-type HIV 1 HXB2 LTR DNA assessed as reduction in promoter activity after 24 hrs by GFP reporter assay in the presence of Tat
Method in brief: (§3)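 HEK 293T cells (2×10^5) transfected with LTR-EGFP plasmid, with or without Tat. Ligand (1.5–6.0 µM) added 4 h after transfection, then incubated overnight. Mean EGFP fluorescence measured by flow cytometry, 30000 events, gated on GFP+ cells with viable morphology. n = 3, mean ± s.d., Student's t-test.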

[10] = system: Human immunodeficiency virus 1; assay: Antiviral activity against wild type HIV 1 NL4-3 infected in human TZM-bl cells assessed as inhibition of viral replication at 3 to 6 uM after 48 hrs by luciferase reporter gene assay; format: functional, organism-based
Method in brief: (§4)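 TZM-bl cells (HIV-1 LTR-luciferase reporter line), 2×10^4 per well, grown overnight. Ligand preincubated with medium and wild-type or Nef-defective NL4-3 virus for 4 h before infection. Virus stocks were made by transfecting HEK 293T with proviral genomes and amplified in MT2 cells. Luciferase read on lysates after 48 h at 37°C. Values relative to DMSO-only infected control, n = 3, ±SEM.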

[11] = system: Human immunodeficiency virus 1; assay: Antiviral activity against Nef-deficient HIV 1 NL4-3 infected in human TZM-bl cells assessed as inhibition of viral replication at 3 to 6 uM after 48 hrs by luciferase reporter gene assay; format: functional, organism-based; method in brief: as §4
[12] = system: Human immunodeficiency virus 1; assay: Inhibition of wild-type HIV 1 HXB2 LTR DNA assessed as reduction in promoter activity after 24 hrs by GFP reporter assay in the absence of Tat; method in brief: as §3
[13] = system: Human immunodeficiency virus 1; assay: Inhibition of HIV 1 HXB2 G-tract mutant m5 LTR DNA assessed as reduction in promoter activity at 1.5 to 6 uM after 24 hrs by luciferase assay
Method in brief: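 HEK 293T cells (5.5×10^4 per well) transfected with LTR-firefly luciferase vector plus HSV-TK Renilla control vector (200 ng each). Cells treated with ligand at 1.5–6.0 µM. Firefly signal normalized to Renilla and expressed relative to untreated control. n = 3, mean ± s.d., Student's t-test.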

[14] = system: Human immunodeficiency virus 1; assay: Inhibition of wild-type HIV 1 HXB2 LTR DNA assessed as reduction in promoter activity at 6 uM after 24 hrs by GFP reporter assay in the presence of Tat
Method in brief: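 HEK 293T cells (2×10^5) transfected with pcLTR-EGFP, with Tat present. Ligand (1.5–6.0 µM) added 4 h after transfection and left overnight. Flow cytometry gated on GFP+ cells of viable morphology, 30000 events per sample; mean EGFP fluorescence read. n = 3, mean ± s.d., t-test.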

[15] = system: Human immunodeficiency virus 1; assay: Binding affinity to HIV 1 HXB2 G-tract mutant m2 FL-LTR assessed as formation of LTR-2 G-quadruplex by Taq polymerase stop assay
Method in brief: (§5)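 Primer extension on wild-type or mutant full-length LTR templates in 100 mM K+ with 100 nM ligand. Labelled primer (72 nM) annealed to template (36 nM) in 10 mM lithium cacodylate, pH 7.4. Ligand/KCl incubation 20 min at room temperature, then Taq Gold extension at 47°C for 30 min. Products on 12% denaturing gel, phosphorimaging of stop sites.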

[16] = system: Human immunodeficiency virus 1; assay: Binding affinity to HIV 1 HXB2 G-tract mutant m3'' FL-LTR assessed as effect on LTR G-quadruplex formation by Taq polymerase stop assay; method in brief: as §5
[17] = system: Human immunodeficiency virus 1; assay: Binding affinity to HIV 1 HXB2 G-tract mutant m6 FL-LTR DNA assessed as formation of LTR-2 G-quadruplex by Taq polymerase stop assay; method in brief: as §5
[18] = system: Human immunodeficiency virus 1; assay: Binding affinity to HIV 1 HXB2 G-tract mutant m1 FL-LTR assessed as effect on LTR G-quadruplex formation by Taq polymerase stop assay; method in brief: as §5
[19] = Cytotoxicity against human TZM-bl cells at 0.1 to 6 uM after 48 hrs; format: cell-based
Method in brief: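 TZM-bl cells (2×10^4 per well) grown overnight, then exposed to compound in DMSO carrier at 37°C. Viability read after 48 h with Cell Titer Blue reagent.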

[20] = system: Human immunodeficiency virus 1; assay: Binding affinity to HIV 1 HXB2 G-tract mutant m6' FL-LTR assessed as formation of LTR-2 and LTR-3 G-quadruplex by Taq polymerase stop assay; method in brief: as §5
[21] = system: Human immunodeficiency virus 1; assay: Binding affinity to HIV 1 HXB2 G-tract mutant m3 FL-LTR assessed as formation of LTR-4 G-quadruplex by Taq polymerase stop assay; method in brief: as §5
[22] = system: Human immunodeficiency virus 1; assay: Binding affinity to HIV 1 HXB2 G-tract mutant m5/m4 FL-LTR assessed as formation of LTR G-quadruplex by Taq polymerase stop assay; method in brief: as §5
[23] = system: Human immunodeficiency virus 1; assay: Binding affinity to HIV 1 HXB2 G-tract mutant m3' FL-LTR assessed as effect on LTR G-quadruplex formation by Taq polymerase stop assay; method in brief: as §5
[24] = system: Human immunodeficiency virus 1; assay: Inhibition of wild-type HIV 1 HXB2 LTR DNA assessed as reduction in promoter activity at 1.5 to 6 uM after 24 hrs by luciferase assay; parameters: scale not given: the % may be the effect or the level left
Method in brief: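 HEK 293T cells (5.5×10^4 per well) co-transfected with LTR-driven firefly luciferase (pGL4.10Luc2/LTR) and TK-promoter Renilla luciferase (pGL4.74), 200 ng each. Treated with ligand at 1.5–6.0 µM. Firefly signal normalized to Renilla. n = 3, mean ± s.d., Student's t-test.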

| Compound | ΔTm [1] [°C] | ΔTm [2] [°C] | ΔTm [3] [°C] | ΔTm [4] [°C] | ΔTm [5] [°C] | ΔTm [6] [°C] | Activity [7] | Activity [8] | inhibition [9] | inhibition [10] | inhibition [11] | also measured |
| --- | --- | --- | --- | --- | --- | --- | --- | --- | --- | --- | --- | --- |
| O=C1c2ccc3c4ccc5c6c(ccc(c7ccc(c2c37)C(=O)N1CCN1CCCCC1)c64)C(=O)N(CCN1CCCCC1)C5=O | 55.8 | 15 | 13.8 | 16.4 | 8.8 | 31.1 | – | – | – | – | – | – |
| C[n+]1ccc(-c2c3nc(c(-c4cc[n+](C)cc4)c4ccc([nH]4)c(-c4cc[n+](C)cc4)c4ccc([nH]4)c(-c4cc[n+](C)cc4)c4nc2C=C4)C=C3)cc1 | 43.9 | 22.9 | 12.4 | 38 | 4.5 | 33.4 | inactive | Active | – | – | – | – |
| C[n+]1ccccc1-c1c2nc(c(-c3cccc[n+]3C)c3ccc([nH]3)c(-c3cccc[n+]3C)c3ccc([nH]3)c(-c3cccc[n+]3C)c3nc1C=C3)C=C2 | – | – | – | – | – | – | – | – | inactive | inactive | inactive | inhibition [12]: inactive |
| CN(C)c1ccc(Nc2c3ccc(NC(=O)CCN4CCCC4)cc3nc3cc(NC(=O)CCN4CCCC4)ccc23)cc1 | 54 | 12.9 | 17.6 | 42.3 | 5.6 | 39.9 | inactive | Active | Dose-dependent effect | Active | Active | Activity [13]: inactive; inhibition [14]: 50%; Activity [15]: inactive; Activity [16]: inactive; Activity [17]: Active; Activity [18]: inactive; Activity [19]: Non-toxic; Activity [20]: Active; Activity [21]: Active; Activity [22]: inactive; Activity [23]: inactive; Activity [24]: 70%; inhibition ([12]; concentration not given here): 30% |
